Assays:
[1] = species on record: Mus musculus; assay: Central nervous system depressant activity; assay type: functional
In short: (§1)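 Male albino Webster mice, 20–26 g, groups of five, given ip doses of 250, 125, 63 mg/kg and lower until no effect was seen. Doses were calculated as active component and given in 0.9% saline or 100% propylene glycol. Observers scored motor activity, ataxia, depression, reflexes, posture, muscle tone and responses to noise, touch, restraint and transfer over 15–60 min. Survivors were held 24 h for a provisional acute toxicity level.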

[2] = system: Mus musculus; assay: Compound was evaluated for the inhibition of Locomotion-Screen falloff test, at dose (mg/Kg) = 10; 0-30%; assay type: functional
In short: (§2)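 Unfasted male Swiss–Webster mice, 20–30 g, nine per dose in three groups of three, received 10, 30 or 100 mg/kg ip as parent compound in 0.2% methocel, 1 h before testing; controls got methocel. Screen test: percent of mice falling from a screen inverted 180° during 60 s. Then locomotion was read by actophotometer over 1 h as percent inhibition versus vehicle. Graded bands: 60–100% = A.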

[3] = system: Mus musculus; assay: Compound was evaluated for the inhibition of Locomotion-Screen falloff test by ip route; assay type: functional; in short: as §2
[4] = system: Mus musculus; assay: Compound was evaluated for the inhibition of Locomotion-Screen falloff test, at dose (mg/Kg) = 30; 60-100%; assay type: functional; in short: as §2
[5] = system: Mus musculus; assay: Compound was evaluated for the inhibition of Locomotion-Screen falloff test, at dose (mg/Kg) = 100; 60-100%; assay type: functional; in short: as §2
[6] = system: Rattus norvegicus; assay: Evaluated for anticonvulsant activity to protect all rats tested, when administered subcutaneously; assay type: functional
[7] = system: Mus musculus; assay: Compound was evaluated for the inhibition of Locomotion-Screen falloff test, at dose (mg/Kg) = 30; 0-30%; assay type: functional; in short: as §2
[8] = system: Mus musculus; assay: Compound was evaluated for the inhibition of Locomotion-Screen falloff test, at dose (mg/Kg) = 10; 31-59%; assay type: functional; in short: as §2
[9] = system: Mus musculus; assay: Compound was evaluated for the inhibition of Locomotion-Screen falloff test, at dose (mg/Kg) = 100; 31-59%; assay type: functional; in short: as §2
[10] = system: Mus musculus; assay: Compound was evaluated for the inhibition of Locomotion-Screen falloff test, at dose (mg/Kg) = 30; 31-59%; assay type: functional; in short: as §2
[11] = system: Mus musculus; assay: Compound was evaluated for central nervous system depressant activity at 250 mg/kg; c=Quiet at 250 mg/kg; assay type: functional, organism-based; in short: as §1
[12] = system: Mus musculus; assay: Compound was evaluated for the inhibition of Locomotion-Screen falloff test, at dose (mg/Kg) = 10; 60-100%; assay type: functional; in short: as §2
[13] = system: Mus musculus; assay: Compound was evaluated for the inhibition of Locomotion-Screen falloff test, at dose (mg/Kg) = 10; assay type: functional
In short: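 Swiss-Webster male mice (20–30 g, unfasted), 9 per dose in three groups of three; 10 mg/kg ip in 0.2% methocel, dosed as parent compound, 1 h before testing; methocel-injected controls. Inverted wire screen (180° rotation, 60 s) scored as percent falling off. Then actophotometer counts over 1 h give percent inhibition versus vehicle; graded A = 60–100%.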

| Structure (SMILES) | Activity [1] | Activity [6] | also measured |
| --- | --- | --- | --- |
| Cn1nc(-c2ccccc2)c(C(=O)c2ccccc2Cl)c1N | 250 mg/kg | – | – |
| Cc1nn(C)c(N)c1C(=O)c1cccs1 | 8 mg/kg | – | Inhibition [2]: 0%; ED50 [3]: 34.2 mg/kg; Inhibition [4]: 60%; Inhibition [5]: 60% |
| CCCCn1nc(C)c(C(=O)c2cccc(Cl)c2)c1N | 32 mg/kg | 500 mg/kg | – |
| CCCn1nc(C)c(C(=O)c2ccccc2Br)c1N | 8 mg/kg | 32 mg/kg | – |
| Cc1nn(C)c(N)c1C(=O)c1ccccc1Cl | 63 mg/kg | 125 mg/kg | Inhibition [2]: 0%; Inhibition [7]: 0%; Inhibition [5]: 60% |
| Cc1ccccc1C(=O)c1c(C)nn(C)c1N | 32 mg/kg | 125 mg/kg | Inhibition [8]: 31%; Inhibition [7]: 0%; Inhibition [5]: 60% |
| CCCn1nc(C)c(C(=O)c2ccc(Cl)cc2)c1N | 16 mg/kg | 32 mg/kg | – |
| Cc1nn(C(C)C)c(N)c1C(=O)c1ccccc1Cl | 63 mg/kg | 500 mg/kg | – |
| CCCn1nc(C)c(C(=O)c2ccccc2Cl)c1N | 8 mg/kg | 32 mg/kg | – |
| CCCCc1nn(C)c(N)c1C(=O)c1ccccc1Cl | – | 125 mg/kg | – |
| CCCn1nc(C)c(C(=O)c2ccccc2OC)c1N | 16 mg/kg | 125 mg/kg | – |
| Cc1nn(C)c(N)c1C(=O)c1ccc(Cl)cc1 | 125 mg/kg | 125 mg/kg | Inhibition [2]: 0%; Inhibition [7]: 0%; Inhibition [5]: 60% |
| CCn1nc(C)c(C(=O)c2ccccc2Cl)c1N | 32 mg/kg | 16 mg/kg | – |
| COc1ccccc1C(=O)c1c(C)nn(C)c1N | 32 mg/kg | 125 mg/kg | Inhibition [9]: 31%; Inhibition [2]: 0%; Inhibition [10]: 31% |
| CCCn1nc(C)c(C(=O)c2ccccc2C)c1N | 16 mg/kg | 63 mg/kg | – |
| Cc1nn(C)c(N)c1C(=O)c1cccc(Cl)c1 | 125 mg/kg | 63 mg/kg | Inhibition [9]: 31%; Inhibition [2]: 0%; Inhibition [7]: 0% |
| Cc1nn(-c2ccccc2)c(N)c1C(=O)c1ccccc1Cl | 250 mg/kg | – | – |
| Cc1nn(C2CCCCC2)c(N)c1C(=O)c1ccccc1Cl | – | – | Activity [11]: Quiet at 250mg/kg |
| Cc1nn(C)c(N)c1C(=O)c1ccccc1F | 32 mg/kg | 250 mg/kg | ED50 [3]: 9.4 mg/kg; Inhibition [4]: 60%; Inhibition [12]: 60% |

| Structure (SMILES) | Activity [1] | Activity [6] | also measured |
| --- | --- | --- | --- |
| CCc1nn(C)c(N)c1C(=O)c1ccccc1F | 32 mg/kg | 250 mg/kg | Inhibition [9]: 31%; Inhibition [2]: 0%; Inhibition [7]: 0% |
| O=c1[nH]c2ccccc2n1C1CCN(CCCC(c2ccc(F)cc2)c2ccc(F)cc2)CC1 [PIMOZIDE] | – | – | ED50 [13]: 5.9 mg/kg; Inhibition [12]: 60% |
| CCCn1nc(C)c(C(=O)c2ccccc2C(F)(F)F)c1N | 8 mg/kg | 63 mg/kg | – |
| Cc1nn(C)c(N)c1C(=O)c1ccsc1 | 16 mg/kg | – | – |
| COc1cccc(C(=O)c2c(C)nn(C)c2N)c1Cl | 32 mg/kg | 250 mg/kg | – |
| CCCCn1nc(C)c(C(=O)c2ccccc2Cl)c1N | 8 mg/kg | 125 mg/kg | – |
| CCCn1nc(C)c(C(=O)c2cccs2)c1N | 250 mg/kg | 125 mg/kg | – |
| CCCc1nn(C)c(N)c1C(=O)c1ccccc1Cl | 32 mg/kg | 125 mg/kg | – |
| CCc1nn(C)c(N)c1C(=O)c1ccccc1 | 16 mg/kg | 250 mg/kg | Inhibition [8]: 31%; Inhibition [9]: 31%; Inhibition [4]: 60% |
| Cc1nn(C)c(N)c1C(=O)c1ccccc1Br | 63 mg/kg | 125 mg/kg | Inhibition [8]: 31%; Inhibition [9]: 31%; Inhibition [7]: 0% |
| Cc1nn(C)c(N)c1C(=O)c1ccccc1 | 63 mg/kg | 500 mg/kg | Inhibition [2]: 0%; Inhibition [5]: 60%; Inhibition [10]: 31% |
| Cc1nn(C)c(N)c1C(=O)c1ccccc1C(F)(F)F | 125 mg/kg | 250 mg/kg | Inhibition [2]: 0%; Inhibition [5]: 60%; Inhibition [10]: 31% |
| CSc1ccc2c(c1)N(CCC1CCCCN1C)c1ccccc1S2 (configuration not stated) [THIORIDAZINE] | – | – | ED50 [3]: 2.9 mg/kg; Inhibition [12]: 60% |
| Cc1nn(C)c(N)c1C(=O)c1cccc(C(F)(F)F)c1 | 4 mg/kg | 125 mg/kg | Inhibition [9]: 31%; Inhibition [2]: 0%; Inhibition [7]: 0% |
| CCCn1nc(C)c(C(=O)c2cccc(OC)c2Cl)c1N | 16 mg/kg | 63 mg/kg | – |
| CCc1nn(C)c(N)c1C(=O)c1ccccc1Cl | 63 mg/kg | 500 mg/kg | – |
| CCc1nn(C)c(N)c1C(=O)c1cccc(F)c1 | 63 mg/kg | 500 mg/kg | – |
| CC(C)c1nn(C)c(N)c1C(=O)c1ccccc1Cl | 63 mg/kg | – | – |
